The structures appear in SMILES notation.

Here are results for two molecules from ChEMBL document CHEMBL1156071, “Novel L-xylose derivatives as selective sodium-dependent glucose cotransporter 2 (SGLT2) inhibitors for the treatment of type 2 diabetes” (J Med Chem, 2009).

The nature of series [1]: (§1) AUC (0 to infinity) in mouse at 10 mg/kg, po. It is filed as ADME, organism-based, Plasma. Particulars: plasma. Also noted: time infinity, dose 10 mg/kg, route oral.
The nature of series [2]: (§2) Half life in mouse at 1 mg/kg, iv. Type of series: ADME, organism-based. Also noted: dose 1 mg/kg, route intravenous. Particulars: in vivo.
The subject of series [3] is Mus musculus. As to the kind of experiment: Half life in mouse at 10 mg/kg, po. It is filed as ADME, organism-based. Details: dose 10 mg/kg, route oral. Particulars: in vivo.
Series [4] addresses T1, Sodium/glucose cotransporter 2 (Mus musculus, UniProt Q923I7).
T1 sequence (Q923I7 whole entry): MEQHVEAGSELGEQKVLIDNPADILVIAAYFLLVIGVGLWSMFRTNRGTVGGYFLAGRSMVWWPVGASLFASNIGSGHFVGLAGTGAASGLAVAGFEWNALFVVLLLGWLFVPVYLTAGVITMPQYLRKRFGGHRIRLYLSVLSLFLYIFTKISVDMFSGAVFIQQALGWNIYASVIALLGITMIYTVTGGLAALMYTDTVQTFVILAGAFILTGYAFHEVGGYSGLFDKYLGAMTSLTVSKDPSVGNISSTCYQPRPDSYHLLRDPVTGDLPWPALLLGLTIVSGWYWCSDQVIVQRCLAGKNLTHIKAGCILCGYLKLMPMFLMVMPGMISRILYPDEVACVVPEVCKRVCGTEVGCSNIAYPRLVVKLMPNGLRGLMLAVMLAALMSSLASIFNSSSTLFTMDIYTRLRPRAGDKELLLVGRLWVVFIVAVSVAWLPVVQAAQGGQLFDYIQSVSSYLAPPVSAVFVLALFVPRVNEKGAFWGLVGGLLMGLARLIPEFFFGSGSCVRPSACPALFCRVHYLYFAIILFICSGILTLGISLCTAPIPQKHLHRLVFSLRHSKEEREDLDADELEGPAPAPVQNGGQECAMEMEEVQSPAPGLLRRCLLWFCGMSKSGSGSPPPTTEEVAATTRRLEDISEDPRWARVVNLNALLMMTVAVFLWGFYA
Briefly: Inhibition of mouse SGLT2-mediated [14C]alpha-methylglucopyranoside uptake by cell based assay.

Series [5] is described as follows: (§3) Cmax in mouse at 10 mg/kg, po. It is filed as ADME, organism-based. Particulars: in vivo. Also noted: dose 10 mg/kg, route oral.
Series [6] in a line: Clearance in mouse at 1 mg/kg, iv. To be noted: in vivo. Details: dose 1 mg/kg, route intravenous. Type of series: ADME, organism-based.
Series [7] can be described thus: (§4) Apparent volume of distribution with respect to the bioavailability in mouse at 10 mg/kg, po. Type of series: ADME, organism-based. To be noted: in vivo, read-out: Vc/F.
Series [8] concerns the target T2, Sodium/glucose cotransporter 2 (Homo sapiens, UniProt P31639).
T2 sequence (P31639 whole entry): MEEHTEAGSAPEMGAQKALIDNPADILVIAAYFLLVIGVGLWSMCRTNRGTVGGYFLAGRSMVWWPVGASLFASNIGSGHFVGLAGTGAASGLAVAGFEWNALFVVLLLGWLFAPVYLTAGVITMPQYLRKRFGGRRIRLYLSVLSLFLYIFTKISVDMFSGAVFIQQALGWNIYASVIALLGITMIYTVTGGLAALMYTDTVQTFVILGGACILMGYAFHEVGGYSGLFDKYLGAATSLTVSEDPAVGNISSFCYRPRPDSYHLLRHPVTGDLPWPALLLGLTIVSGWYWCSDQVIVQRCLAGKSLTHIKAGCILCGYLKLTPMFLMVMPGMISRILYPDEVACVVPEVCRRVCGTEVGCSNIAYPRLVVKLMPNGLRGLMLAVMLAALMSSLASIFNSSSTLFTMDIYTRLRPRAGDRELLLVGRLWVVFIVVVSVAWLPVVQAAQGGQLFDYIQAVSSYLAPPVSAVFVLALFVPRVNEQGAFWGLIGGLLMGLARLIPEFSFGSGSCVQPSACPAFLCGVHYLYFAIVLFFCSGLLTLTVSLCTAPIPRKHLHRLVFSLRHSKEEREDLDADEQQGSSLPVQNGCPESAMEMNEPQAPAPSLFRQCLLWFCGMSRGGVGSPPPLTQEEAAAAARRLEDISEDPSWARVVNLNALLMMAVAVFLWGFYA
Briefly: Inhibition of human SGLT2 expressed in HEK293 cells assessed as inhibition of [14C]alpha-methylglucopyranoside uptake. Type of series: cell-based. In a few lines:
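Cells stably expressing human SGLT2 were used to measure sodium-coupled uptake of [14C]α-methylglucopyranoside, a metabolically stable SGLT-specific glucose analogue. Uptake was measured across increasing compound concentrations, and IC50 was derived from the inhibition of uptake.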

The nature of series [9]: (§5) AUC(last) in mouse at 10 mg/kg, po. It is filed as ADME, organism-based, Plasma. Also noted: time 0 - last, dose 10 mg/kg, route oral. Particulars: plasma.
Series [10] is described as follows: (§6) Mean resident time in mouse at 10 mg/kg, po. Type of series: ADME, organism-based. Also noted: dose 10 mg/kg, route oral. To be noted: in vivo.
Series [11] can be described thus: (§7) AUC (0 to infinity) in mouse at 1 mg/kg, iv. Type of series: ADME, organism-based, Plasma. Details: dose 1 mg/kg, route intravenous, time infinity. Particulars: plasma.
Series [12] in a line: (§8) Volume of distribution at steady state in mouse at 1 mg/kg, iv. Details: dose 1 mg/kg, route intravenous. Type of series: ADME, organism-based. Particulars: in vivo, read-out: Vdss.
Series [13] in a line: (§9) Tmax in mouse at 1 mg/kg, iv. Particulars: in vivo. Type of series: ADME, organism-based. Also noted: dose 1 mg/kg, route intravenous.
Series [14] in a line: (§10) Tmax in mouse at 10 mg/kg, po. Type of series: ADME, organism-based. Details: dose 10 mg/kg, route oral. Particulars: in vivo.
In series [15] the test system is Mus musculus. As to the kind of experiment: Oral bioavailability in mouse at 10 mg/kg. Type of series: ADME, organism-based. To be noted: in vivo.
The nature of series [16]: Apparent oral clearance in mouse at 10 mg/kg, po. To be noted: in vivo. Also noted: dose 10 mg/kg, route oral. It is filed as ADME, organism-based.
In series [17] the test system is Mus musculus. As to the kind of experiment: Apparent volume of distribution with respect to the bioavailability in mouse at 1 mg/kg, iv. Type of series: ADME, organism-based. Particulars: in vivo.
Series [18] in a line: (§11) Mean resident time in mouse at 1 mg/kg, iv. Type of series: ADME, organism-based. Also noted: dose 1 mg/kg, route intravenous. Particulars: in vivo.
Series [19] deals with Mus musculus. Described as §1. It is filed as ADME, organism-based, Plasma. Details: time infinity, dose 10 mg/kg, route oral. To be noted: in vivo.
In series [20] the test system is Mus musculus. The series is described as §2. It is filed as ADME, organism-based. Details: dose 1 mg/kg, route intravenous. To be noted: in vivo.
The subject of series [21] is Mus musculus. The description is as §3. It is filed as ADME, organism-based. Also noted: dose 10 mg/kg, route oral. Particulars: in vivo.
The subject of series [22] is Mus musculus. The description is as §4. It is filed as ADME, organism-based. To be noted: in vivo.
For series [23], the system named is Mus musculus. The description is as §5. Particulars: in vivo. It is filed as ADME, organism-based, Plasma. Details: time 0 - last, dose 10 mg/kg, route oral.
For series [24], the system named is Mus musculus. The description is as §6. Particulars: in vivo. Details: dose 10 mg/kg, route oral. Type of series: ADME, organism-based.
For series [25], the system named is Mus musculus. The series is described as §7. Type of series: ADME, organism-based, Plasma. Also noted: dose 1 mg/kg, route intravenous, time infinity. Particulars: in vivo.
Series [26] has as its system Mus musculus. The series is described as §8. Type of series: ADME, organism-based. Details: dose 1 mg/kg, route intravenous. To be noted: in vivo.
In series [27] the test system is Mus musculus. Described as §9. Type of series: ADME, organism-based. Details: dose 1 mg/kg, route intravenous. To be noted: in vivo.
In series [28] the test system is Mus musculus. The series is described as §10. It is filed as ADME, organism-based. Details: dose 10 mg/kg, route oral. To be noted: in vivo.
Series [29] deals with Mus musculus. Described as §11. Particulars: in vivo. Type of series: ADME, organism-based. Also noted: dose 1 mg/kg, route intravenous.

On to `CCOc1ccc(Cc2cc([C@@H]3OC(OC)[C@@H](O)[C@H](O)[C@H]3O)ccc2Cl)cc1` (mixture of isomers; 7a), for which the results for the AUC(0-inf) in series [1] and in series [11] were 11.7 µM·h and 1.91 µM·h, respectively. For the same molecule, in series [2], the half-life (as a rule, the time needed for the level to fall by half in the phase considered) was 1.07 h. In the series on Mus musculus [3], this molecule gave a t1/2 of 2.76 h. For the same molecule, the IC50 (in general, the concentration needed to halve the response being measured) in series [4] worked out at 0.0071 µM; in [8], 0.025 µM. In addition, the Cmax (as a rule, the highest concentration seen after dosing) in series [5] was found to be 4.38 µM. In addition, the clearance (as a rule, the volume of plasma or blood freed of the substance per unit of time) in series [6] was found to be 22.5 mL/min/kg. In [7], the Vd/F was determined as 8.48 L/kg. Moreover, the AUC(0-t) (commonly the area under the concentration-time curve up to a stated or last time point) in [9] was 8.19 µM·h. Further, the MRT (usually the average time that molecules of a dose stay in the body) in series [10] was 4.6 h; in series [18] it was 1.62 h. Moreover, the Vd in [12] turned out to be 1.98 L/kg. The Tmax in series [13] and in series [14] was 0.38 h throughout. Also, the F in the series on Mus musculus [15] is listed as 61.2%. Moreover, the CL/F – broadly, the apparent clearance, not corrected for the fraction that reaches the circulation – in [16] turned out to be 35.4 mL/min/kg. In addition, the Vc/F in the series with Mus musculus [17] is 1.91 L/kg.
`CCOc1ccc(Cc2cc([C@@H]3OC(OC)[C@@H](O)[C@H](O)[C@H]3O)ccc2Cl)cc1` (mixture of isomers; 7c): the AUC (commonly the area under the concentration-time curve, a measure of exposure) in the series on Mus musculus [19] amounted to 17.458 µM·h; with Mus musculus [23], 16.191 µM·h; in the series with Mus musculus [25], 1.481 µM·h. In addition, the results for the t1/2 in the series on Mus musculus [20] and with Mus musculus [3] were 1.29 h and 6.96 h, respectively. Besides, the IC50 amounted to 0.0063 µM in [4] and 0.014 µM in series [8]. Besides, the concentration in the series on Mus musculus [21] peaked (Cmax) at 6.49 µM. Also, the values for the Vc/F in the series with Mus musculus [22] and with Mus musculus [17] were 14.2 L/kg and 3.08 L/kg, respectively. Further, the results for the MRT in the series with Mus musculus [24] and with Mus musculus [29] were 8.44 h and 1.77 h, respectively. In the series on Mus musculus [26], the Vdss (as a rule, the apparent volume that relates the amount in the body to the concentration in plasma or blood) stood at 2.93 L/kg. For the same molecule, the Tmax in the series on Mus musculus [27] and with Mus musculus [28] was 0.25 h throughout. In the series with Mus musculus [15], this molecule yielded an F of 100%.
